One experiment addresses T1, Prolyl endopeptidase FAP (Homo sapiens, UniProt Q12884).
T1 sequence (Q12884 whole entry): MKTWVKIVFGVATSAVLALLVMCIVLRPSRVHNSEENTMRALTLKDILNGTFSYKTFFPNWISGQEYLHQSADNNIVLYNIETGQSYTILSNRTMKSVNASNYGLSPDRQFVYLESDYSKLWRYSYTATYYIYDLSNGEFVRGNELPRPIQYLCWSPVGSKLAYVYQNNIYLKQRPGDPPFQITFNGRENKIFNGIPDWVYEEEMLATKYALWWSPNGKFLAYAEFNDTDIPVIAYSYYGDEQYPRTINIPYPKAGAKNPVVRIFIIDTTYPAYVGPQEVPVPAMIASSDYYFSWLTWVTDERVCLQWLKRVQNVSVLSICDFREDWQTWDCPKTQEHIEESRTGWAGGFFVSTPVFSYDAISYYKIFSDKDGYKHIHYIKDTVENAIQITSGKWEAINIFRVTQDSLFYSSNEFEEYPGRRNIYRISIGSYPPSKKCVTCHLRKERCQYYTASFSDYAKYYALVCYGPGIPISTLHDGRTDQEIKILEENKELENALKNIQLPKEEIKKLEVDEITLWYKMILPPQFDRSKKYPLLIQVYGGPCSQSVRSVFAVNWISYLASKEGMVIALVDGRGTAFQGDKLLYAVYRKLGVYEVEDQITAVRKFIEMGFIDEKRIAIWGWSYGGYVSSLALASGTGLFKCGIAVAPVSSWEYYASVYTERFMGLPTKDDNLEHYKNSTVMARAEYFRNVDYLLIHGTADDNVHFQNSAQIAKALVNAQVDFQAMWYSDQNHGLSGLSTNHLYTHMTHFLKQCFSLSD
Briefly: In vitro inhibition of FAP, seprase. In outline:
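FAP cDNA was cloned into the pBacPAC8-CD5 vector, then the enzyme was expressed and purified. Activity was measured with Gly-Pro-pNA as substrate at 6 mM.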

In another experiment the target is Dipeptidyl peptidase 2 (Homo sapiens, UniProt Q9UHL4). Nature of the experiment: In vitro inhibition of DPP-II.
For a further experiment, the target named is Dipeptidyl peptidase 8 (Homo sapiens, UniProt Q6V1X1). Briefly: In vitro inhibition of DPP-8.
Experiment [1] has as its target Dipeptidyl peptidase 4 (Rattus norvegicus) (UniProt P14740). Briefly: Ex vivo inhibition of plasma DPP-4 activity in rats 30 minutes after 10 mg/kg oral dose. In kind it is functional, organism-based. Details: dose 10 mg/kg. The settings on record: at 10 mg/kg. In outline:
(§1)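 Adult male Wistar rats got a single oral gavage dose of 10 mg/kg at 0 h. Blood was collected over time and plasma DPP-IV activity was read as the cleavage rate of Gly-Pro-AMC. Means ± SEM, n = 4/group.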

The next experiment is filed under the species Rattus norvegicus. Conditions: 10 mg/kg.
Experiment [2] addresses Dipeptidyl peptidase 4 (Rattus norvegicus) (UniProt P14740). Nature of the experiment: Ex vivo inhibition of plasma DPP-4 activity in rats 8 hours after 10 mg/kg oral dose. Details: dose 10 mg/kg. Conditions: at 10 mg/kg. In kind it is functional, organism-based. In outline:
as §1

Molecules are shown by their SMILES. Activity calls are given as the source filed them. The rule behind the calls is not given here. Bounds are passed on as bounds.

Chain of Dipeptidyl peptidase 8 (Q6V1X1 whole entry): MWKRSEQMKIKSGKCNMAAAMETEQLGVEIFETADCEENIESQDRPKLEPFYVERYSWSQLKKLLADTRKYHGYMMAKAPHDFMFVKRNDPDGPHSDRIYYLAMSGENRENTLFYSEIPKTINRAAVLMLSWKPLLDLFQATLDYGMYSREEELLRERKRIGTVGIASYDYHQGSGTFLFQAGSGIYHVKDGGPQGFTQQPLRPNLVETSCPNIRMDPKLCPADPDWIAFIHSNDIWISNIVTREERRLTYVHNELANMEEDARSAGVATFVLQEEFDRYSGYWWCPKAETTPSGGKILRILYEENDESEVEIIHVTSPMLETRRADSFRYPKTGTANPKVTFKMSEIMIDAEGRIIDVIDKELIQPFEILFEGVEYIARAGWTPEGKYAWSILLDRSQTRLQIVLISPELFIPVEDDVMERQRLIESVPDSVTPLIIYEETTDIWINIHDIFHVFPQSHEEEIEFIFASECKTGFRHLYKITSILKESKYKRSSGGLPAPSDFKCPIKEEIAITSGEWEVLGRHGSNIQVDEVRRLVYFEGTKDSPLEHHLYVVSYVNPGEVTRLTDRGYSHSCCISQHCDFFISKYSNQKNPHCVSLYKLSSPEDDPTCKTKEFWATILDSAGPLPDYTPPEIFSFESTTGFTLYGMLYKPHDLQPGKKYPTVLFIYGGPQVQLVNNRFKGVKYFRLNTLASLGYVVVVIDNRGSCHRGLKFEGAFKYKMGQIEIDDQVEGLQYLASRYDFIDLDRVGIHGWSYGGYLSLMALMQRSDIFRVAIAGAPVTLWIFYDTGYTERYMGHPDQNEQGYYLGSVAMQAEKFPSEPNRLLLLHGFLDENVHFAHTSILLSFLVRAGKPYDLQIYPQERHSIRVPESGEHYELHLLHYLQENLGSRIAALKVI
Chain of Dipeptidyl peptidase 4 (Rattus norvegicus) (P14740 whole entry, looked up): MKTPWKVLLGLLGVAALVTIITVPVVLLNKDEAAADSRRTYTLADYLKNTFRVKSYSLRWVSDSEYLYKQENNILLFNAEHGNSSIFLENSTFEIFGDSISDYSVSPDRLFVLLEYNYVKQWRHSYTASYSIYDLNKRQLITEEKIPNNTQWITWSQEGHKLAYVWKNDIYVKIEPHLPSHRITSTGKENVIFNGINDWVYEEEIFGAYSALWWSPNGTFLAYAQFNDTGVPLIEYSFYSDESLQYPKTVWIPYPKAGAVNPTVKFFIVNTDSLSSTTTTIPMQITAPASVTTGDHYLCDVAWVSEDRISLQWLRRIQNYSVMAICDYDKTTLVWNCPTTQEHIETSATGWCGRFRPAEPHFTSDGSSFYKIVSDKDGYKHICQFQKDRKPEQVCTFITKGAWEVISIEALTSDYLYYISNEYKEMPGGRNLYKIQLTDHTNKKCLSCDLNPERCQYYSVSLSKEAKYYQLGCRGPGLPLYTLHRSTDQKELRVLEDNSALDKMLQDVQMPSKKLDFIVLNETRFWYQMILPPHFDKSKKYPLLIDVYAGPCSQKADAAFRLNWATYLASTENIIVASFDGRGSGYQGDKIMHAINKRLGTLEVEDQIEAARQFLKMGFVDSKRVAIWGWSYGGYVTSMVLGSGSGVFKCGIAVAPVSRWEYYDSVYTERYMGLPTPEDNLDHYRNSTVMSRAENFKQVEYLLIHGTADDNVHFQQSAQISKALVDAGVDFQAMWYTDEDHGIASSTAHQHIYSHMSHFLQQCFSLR

With `C[C@H](CC(=O)NC(C)(C)c1ccccc1)NCC(=O)N1CCC[C@H]1C#N`, the IC50 on Prolyl endopeptidase FAP and on Dipeptidyl peptidase 2 was above 20 µM each time.
For the compound `CC(C)(CC(=O)NCc1ccccc1)NCC(=O)N1CCC[C@H]1C#N`, the 50% inhibitory concentration (IC50) at Prolyl endopeptidase FAP, against Dipeptidyl peptidase 8 and on Dipeptidyl peptidase 2 was above 20 µM in each case.
The compound `N#C[C@@H]1CCCN1C(=O)CNCCC(=O)NCCc1ccccc1` had an IC50 on Prolyl endopeptidase FAP above 20 µM.
Take `CC(C)(CC(=O)Nc1ccccc1)NCC(=O)N1CCC[C@H]1C#N`: the IC50 at Prolyl endopeptidase FAP, against Dipeptidyl peptidase 8 and at Dipeptidyl peptidase 2 was above 20 µM each time.
Regarding `CC(C)(CC(=O)Nc1ccc(-c2ccccc2)cc1)NCC(=O)N1CCC[C@H]1C#N`, the values for the IC50 at Prolyl endopeptidase FAP, on Dipeptidyl peptidase 8 and at Dipeptidyl peptidase 2 were above 20 µM, above 20 µM and 0.8 µM, respectively.
For the compound `CC(C)(CC(=O)NCCc1ccccc1C(F)(F)F)NCC(=O)N1CCC[C@H]1C#N`, the IC50 against Prolyl endopeptidase FAP, against Dipeptidyl peptidase 8 and at Dipeptidyl peptidase 2 was above 20 µM in each case.
Take `CC(C)(NC(=O)CCNCC(=O)N1CCC[C@H]1C#N)c1ccccc1`: the IC50 on Prolyl endopeptidase FAP and against Dipeptidyl peptidase 2 was above 20 µM each time.
As to `CC(C)(CC(=O)NC(C)(C)c1ccccc1)NCC(=O)N1CCC[C@H]1C#N`, the IC50 against Prolyl endopeptidase FAP, against Dipeptidyl peptidase 8 and against Dipeptidyl peptidase 2 was above 20 µM in each case.
With `COc1ccc(NC(=O)CC(C)(C)NCC(=O)N2CCC[C@H]2C#N)cc1OC`, the IC50 on Prolyl endopeptidase FAP, against Dipeptidyl peptidase 8 and against Dipeptidyl peptidase 2 was above 20 µM in each case. The inhibition was above 80% in experiment [1] and above 50% in experiment [2]. For the same compound, the inhibition entry in the experiment filed under Rattus norvegicus was “Active”.
For `CC(C)(CC(=O)NCCc1ccc(C(F)(F)F)cc1)NCC(=O)N1CCC[C@H]1C#N`, the IC50 at Prolyl endopeptidase FAP, on Dipeptidyl peptidase 8 and against Dipeptidyl peptidase 2 was above 20 µM in each case.
Take `N#C[C@@H]1CCCN1C(=O)CNCCC(=O)NCc1ccccc1`: the IC50 at Prolyl endopeptidase FAP is above 20 µM.
For the compound `CC(C)(CC(=O)NCCc1ccc(Cl)c(Cl)c1)NCC(=O)N1CCC[C@H]1C#N`, the IC50 against Prolyl endopeptidase FAP, at Dipeptidyl peptidase 8 and at Dipeptidyl peptidase 2 was above 20 µM each time.
Take `Cc1ccc(NC(=O)CC(C)(C)NCC(=O)N2CCC[C@H]2C#N)cc1C`: the IC50 against Prolyl endopeptidase FAP, at Dipeptidyl peptidase 8 and on Dipeptidyl peptidase 2 was above 20 µM in each case.
As to `CC(C)(CC(=O)NCCc1cccc(C(F)(F)F)c1)NCC(=O)N1CCC[C@H]1C#N`, the IC50 against Prolyl endopeptidase FAP, at Dipeptidyl peptidase 8 and at Dipeptidyl peptidase 2 was above 20 µM in each case.
For the compound `CC(C)(CC(=O)NCCc1ccccn1)NCC(=O)N1CCC[C@H]1C#N`, the IC50 at Prolyl endopeptidase FAP, against Dipeptidyl peptidase 8 and against Dipeptidyl peptidase 2 was above 20 µM in each case. Moreover, the inhibition result in the experiment filed under Rattus norvegicus was “Active”.
Consider `CC(C)(CC(=O)Nc1ccc(F)c(F)c1)NCC(=O)N1CCC[C@H]1C#N`, for which the IC50 against Prolyl endopeptidase FAP, at Dipeptidyl peptidase 8 and on Dipeptidyl peptidase 2 was above 20 µM throughout.
In the case of `COc1ccc(CCNC(=O)CC(C)(C)NCC(=O)N2CCC[C@H]2C#N)cc1OC`, the IC50 on Prolyl endopeptidase FAP, at Dipeptidyl peptidase 8 and against Dipeptidyl peptidase 2 was above 20 µM each time.
For the compound `COc1ccc(NC(=O)CC(C)(C)NCC(=O)N2CCC[C@H]2C#N)c(OC)c1OC`, the IC50 on Prolyl endopeptidase FAP, on Dipeptidyl peptidase 8 and on Dipeptidyl peptidase 2 was above 20 µM in each case.
With `CC(C)(CC(=O)NCCc1ccccc1)NCC(=O)N1CCC[C@H]1C#N`, the IC50 against Prolyl endopeptidase FAP, against Dipeptidyl peptidase 8 and against Dipeptidyl peptidase 2 was above 20 µM in each case.
As to `CC(C)(CC(=O)NC(C)(C)Cc1ccccc1)NCC(=O)N1CCC[C@H]1C#N`, the IC50 on Prolyl endopeptidase FAP, against Dipeptidyl peptidase 8 and on Dipeptidyl peptidase 2 was above 20 µM in each case.
As to `CC(C)(CC(=O)Nc1ccc(F)cc1)NCC(=O)N1CCC[C@H]1C#N`, the IC50 at Prolyl endopeptidase FAP, on Dipeptidyl peptidase 8 and against Dipeptidyl peptidase 2 was above 20 µM throughout.
Consider `COc1ccc(NC(=O)CC(C)(C)NCC(=O)N2CCC[C@H]2C#N)cc1`, for which the IC50 on Prolyl endopeptidase FAP, against Dipeptidyl peptidase 8 and at Dipeptidyl peptidase 2 was above 20 µM throughout.
Turning to `CC(C)(CC(=O)NCc1ccccn1)NCC(=O)N1CCC[C@H]1C#N`, the IC50 against Prolyl endopeptidase FAP, against Dipeptidyl peptidase 8 and against Dipeptidyl peptidase 2 was above 20 µM throughout.
As to `Cc1ccc(CCNC(=O)CC(C)(C)NCC(=O)N2CCC[C@H]2C#N)cc1`, the IC50 on Prolyl endopeptidase FAP, against Dipeptidyl peptidase 8 and at Dipeptidyl peptidase 2 was above 20 µM in each case.
With `C[C@@H](CC(=O)NC(C)(C)c1ccccc1)NCC(=O)N1CCC[C@H]1C#N`, on Dipeptidyl peptidase 2, the IC50 is above 20 µM.

Broadly, the IC50 is the concentration needed to halve the response being measured. Low readings indicate greater potency, high ones weaker potency. The inhibition is the change of the read-out against control, counted positive when it falls.

The values above are taken from ChEMBL document CHEMBL1137592, “3-[2-((2S)-2-cyano-pyrrolidin-1-yl)-2-oxo-ethylamino]-3-methyl-butyramide analogues as selective DPP-IV inhibitors for the treatment of type-II diabetes” (Bioorg Med Chem Lett, 2007).
